An excerpt weighted towards active compounds, which were near 2.5% of everything screened.
A1 inh – caspase 3/7 activation in MEF A1-2A-BIM cells, primary screen, A1 inhibitor project, cell-based, luminescence, HTS. AID 2462, 2010. caspase activation, % (no concentration beside the values). Caspase-Glo 3/7 luminescence, 3 h; percent of clofoctol response, vehicle zero. 0.066% of 330,000 active;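 active means over half of replicate activation scores above 10%, or exactly half above 10 with the replicate mean above 10; inconclusive means replicate mean below 10 yet half the replicates above 10; inactive means over half of replicates below 10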
Granule exo inh – LAMP-1 surface exposure blockers, TALL-104 cells – cell-based, flow cytometry, MLPCN library, primary screen; TALL-104 LAMP-1 surface exposure; cells stimulated with thapsigargin and PMA; inhibition, % at 10 µM; 0.66% of 360,000 active; AID 651702, 2012;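 active means inhibition above about 55%, limit read from the data; inconclusive means no clear call, values can overlap the other calls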
MC4R antagonist – MC4R antagonists of cAMP signaling, primary screen, cell-based, TR-FRET, antagonist arm of biased-ligand search; AID 540295, 2011; 0.48% of 360,000 active; inhibition, % at 6.5 µM; Melanocortin receptor 4 (Homo sapiens), P32245; MC4R-expressing cells, MTII-stimulated cAMP, LANCE TR-FRET;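 active means inhibition above its plate's cutoff, the mean of tested wells on that plate plus 3 SD, cut at about 29% in these data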;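 further: 0% = Melanotan II alone and 100% = Melanotan II plus saturating MCL0020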
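Material – human MC4R-expressing U2OS cells · Repeats – no replicates · Detection – TR-FRET with Eu-cAMP and labeled anti-cAMP, 671 nm · Times – compound 30 min, challenge 1 h, detection 1 h · Compound – single nominal compound dose of 6.5 µM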
MC4R ag barr – MC4R agonists recruiting beta-arrestin, primary screen, cell-based, luminescence, agonist arm of biased-ligand search. Melanocortin receptor 4 (Homo sapiens), P32245. U2OS MC4R beta-arrestin complementation; percent of melanotan II response, DMSO zero. activation, % at 8.9 µM. 0.98% of 360,000 active. AID 540308, 2011;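 active means activation above a per-plate cutoff, the mean activation of sample wells on that plate plus 3 SD, cut at about 8% in these data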
HGIII-sPLA2 inh – human group III sPLA2 inhibitors, primary screen, biochemical, QFRET, BODIPY PC-A2 liposome substrate | 0.56% of 370,000 active | Group 3 secretory phospholipase A2 (Homo sapiens), Q9NZ20 | inhibition, % at 12.2 µM | AID 743126, 2013 | QFRET BODIPY PC-A2 liposome hydrolysis, fluorescence;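 active means inhibition above mean plus 3 SD of compounds lying within the high and low control bounds, cut at about 19% in these data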;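 further: 0% = median of test compound wells and 100% = no enzyme DMSO wells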
NTR1 ag – agonists of human NTR1, primary screen, imaging, U2OS cells, beta-arrestin-GFP, high content. NTR1-U2OS beta-arrestin-GFP spot imaging, agonist mode. 0.17% of 330,000 active. activation, % at 20 µM. AID 493036, 2011. Neurotensin receptor type 1 (Homo sapiens), P30989;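 active means activation at or above 40% of the spot to cytoplasm intensity ratio, with at least 20 cells analyzed; inconclusive means wells under 20 cells, flagged as cytotoxic or low count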;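 further: 0% = DMSO without peptide and 100% = 100 nM NTR1 peptide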
Target sequence (P30989 whole entry, looked up): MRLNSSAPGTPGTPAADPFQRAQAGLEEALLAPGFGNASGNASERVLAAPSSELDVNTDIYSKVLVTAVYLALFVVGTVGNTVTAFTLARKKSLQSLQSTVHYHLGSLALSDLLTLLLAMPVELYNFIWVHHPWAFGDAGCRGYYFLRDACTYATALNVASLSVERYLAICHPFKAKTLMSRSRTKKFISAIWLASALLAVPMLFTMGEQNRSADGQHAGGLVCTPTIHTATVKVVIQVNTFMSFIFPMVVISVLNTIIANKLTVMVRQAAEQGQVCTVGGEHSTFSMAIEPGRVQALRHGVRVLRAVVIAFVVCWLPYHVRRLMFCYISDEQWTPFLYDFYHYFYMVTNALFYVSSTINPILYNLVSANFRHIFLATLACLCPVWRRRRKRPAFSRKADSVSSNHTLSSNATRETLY
Numbers without * were called inactive; ? = inconclusive; · = no result shown.

SMILES	A1 inh	Granule exo inh	MC4R antagonist	MC4R ag barr	HGIII-sPLA2 inh	NTR1 ag
Cc1nc(N/N=C/c2ccc(Br)cc2)cc(N2CCOCC2)n1	1	8	11	8.3*	-9	2
CCN1/C(=C/c2ccc3cc(C)ccc3[n+]2CC)Sc2cc(C)ccc21	·	85*	-21	6	-3	·
COc1ccc(-c2nc3c4c(ncn3n2)-c2ccccc2CC42CCCC2)cc1	0	3	-1	-1	-1	-2
Cc1ccnc(N2C(=O)c3cccc4c([N+](=O)[O-])ccc(c34)C2=O)c1	0	77*	9	-4	11	1
COc1ccc(C2CC(c3ccc4ccccc4c3)=NN2C(=O)CNC2CCCCC2)cc1 (stereo not given)	-1	45	2	8.5*	-13	20
CCOc1cc(S(=O)(=O)NCc2ccccc2)c(OCC)cc1-n1cnnn1	1	-1	9	0	-5	4
COc1ccc(/C=N/Nc2nc(N3CCCCC3)nc(N3CCCCC3)n2)cc1[N+](=O)[O-]	0	-1	25	0	-2	4
O=C(NCCc1c[nH]c2ccccc12)[C@H](Cc1c[nH]c2ccccc12)NC1(C(=O)NC2CCCCC2)CCCCCCC1	·	·	·	·	-14	·
Cc1cc(C)c(S(=O)(=O)/N=C2/C=C(SCC(=O)O)C(=O)c3ccccc32)cc1C	·	79*	14	-3	·	-1
Cc1ccc(N2CN(Cc3cccnc3)CNC2=S)cc1	-1	-2	0	0	1	2
CCCNC(=O)CCc1c(C)nc2nc(-c3cc(OC)cc(OC)c3)nn2c1C	2	0	-4	-1	-2	-1
COc1ccccc1NC(=O)N(C)C[C@H]1OCc2cn(nn2)CCCC(=O)N([C@H](C)CO)C[C@@H]1C	·	·	·	·	9	·
C/C(=N\NC(N)=S)C1C2C3CC4C5CC(C42)C1C53 (stereo not given)	0	-8	21	0	11	2
CN1C(=O)[C@@]2(O[C@H]3c4ccccc4C=CN3C3=C2C(=O)CCC3)c2ccccc21	·	·	·	·	-8	·
OC(c1ccccc1)c1ncc(-c2ccc(C(F)(F)F)cc2)[nH]1 (stereo not given)	·	-1	-1	-1	-5	·
Cc1cc(=O)[nH]c(SCC(=O)Nc2nnc(SCc3ccccc3)s2)n1	1	5	3	8.8*	-5	1
CC1=C(C)/C(=N\OS(=O)(=O)c2ccccc2)C=CC1=O	-1	97*	23	0	·	24
CCOC(=O)c1[nH]c(C)c(C(=O)OCC(=O)N2CCc3ccccc32)c1C	-2	5	-6	8.5*	0	5
O=C(OCCOc1ccc(Br)cc1)c1ccc(Cl)nc1	-1	0	26	9.2*	2	0
COC(=O)c1sccc1NC(=O)Nc1ccc(C)c(C)c1	1	1	5	-1	-2	2
COc1nc(N)nc(NC(=O)c2cccs2)c1N=O	2	105*	-15	0	1	2
CC1CN(C(=O)Cn2cc(S(=O)(=O)CC(=O)N3CCOCC3)c3ccccc32)CC(C)O1 (stereo not given)	0	0	6	0	·	0
Cc1ccc(NC2=C(Cl)C(=O)c3ccccc3C2=O)cc1	-1	74*	1	-1	11	·
Cc1cc(SCC(=O)N/N=C/c2ccc(O)c(O)c2O)c(C)cc1Br	1	8	10	3	32*	1
Cc1ccc(OCC(=O)N/N=C/c2cn[nH]c2-c2ccc(Cl)c(Cl)c2)cc1	0	7	15	8.7*	-3	14
SMILES	A1 inh	Granule exo inh	MC4R antagonist	MC4R ag barr	HGIII-sPLA2 inh	NTR1 ag
CCC(NC(=O)c1ccc2c(ccn2Cc2cccc(-c3ccccc3C(=O)O)c2)c1)c1ccccc1 (stereo not given)	·	·	·	·	-21	·
CC1(C)Nc2cccc3cccc(c23)N1	·	63*	-5	-2	18	·
Nc1nonc1-n1nnc(C(=O)N/N=C/c2ccccc2)c1CSc1ccc(Cl)cc1	1	12	1	9.1*	7	5
OCC[C@H]1C[C@@H](O)[C@H](O)[C@@]2(Cc3ccccc3CO2)O1	1	3	2	-1	3	-1
O=C1C2C(C(=O)N1/N=C/c1ccc(N3CCCCC3)o1)C1C=CC2C12CC2 (stereo not given)	0	68*	1	-2	-4	9
COc1ccc(CN2CCC(CNC(=O)NCc3ccccc3)CC2)cc1	·	·	·	·	1	·
CCCn1c(CCNc2nc(-c3cccc(Br)c3)cs2)nc2ccccc21	·	-2	9	8.4*	-10	·
CCC(=O)Nc1ccc(OC)cc1OC	2	-1	3	-2	7	0
C=CCn1c(COc2ccc(C)cc2)nnc1SCC(=O)c1ccc(-c2ccccc2)cc1	·	·	·	·	-16	·
CCOC(=O)c1nc(C)nc(Sc2n[nH]c(-c3ccc(C(C)(C)C)cc3)n2)c1C	1	-2	-1	9.3*	-16	0
COc1ccc(-c2nnc3ccc(SCC(=O)Nc4nccs4)nn23)cc1OC	1	-5	10	-1	2	-1
Cc1cc(C(C#N)c2ccc(Cl)cc2)c(Cl)cc1NC(=O)c1cc(I)cc(I)c1O (stereo not given)	5.8*	1	3	6	-26	3
CC1OC(CC(=O)O)CC2=C1C(=O)c1c(O)cccc1C2=O (stereo not given)	·	88*	40*	-3	8	·
CC(C)(C)C1=CC(CC(N)=O)(C(C)(C)C)OC1=O (stereo not given)	·	·	·	·	-3	·
Cc1ccccc1OCc1nnc(SCC(=O)Nc2ccc3nc(SCC(=O)NC(C)(C)C)sc3c2)n1C	1	77*	0	11*	9	8
Cc1cc(C)nc(/N=c2/ssnc2Cl)c1	0	82*	-9	-2	2	16
CC1=CC(=O)C(C(C)C)=CC1=NC(=O)c1ccc(C)cc1	0	33	51*	0	-4	0
CSc1cccc(NC(=O)C(=O)NCc2ccccc2)c1	-1	-10	-4	8.7*	-3	0
CN(Cc1ccccc1)C(=O)OCc1cn(Cc2cccc(Cl)c2)nn1	·	·	·	·	0	·
C[C@H]1[C@H](NC(=O)c2ccc(Cl)c(C(F)(F)F)c2)CC[C@@]23CCCN2C(=O)CCC[C@@H]13	·	·	·	·	-2	·
CCN1/C(=C/c2cccc[n+]2C)Sc2ccc(OC)cc21	-1	5	12	-1	3	-2
CC(NC(=O)COC(=O)c1ccc2c(c1)S(=O)(=O)N=C1CCCCCN12)C12CC3CC(CC(C3)C1)C2 (stereo not given)	7.2*	-4	10	-1	-1	7
Cc1ccc2c(c1)/C(=C/c1ccc(F)cc1)C(=O)N2	0	42	-5	4	-1	15
